A short description of series [1]: melting temperature; fluorescence melt of hairpins on a sequencing array, two-state fit, raised by 9.35 °C to match UV melts. The following applies: sodium 0.088 M. In short, it runs like this: (§1)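 Folding enthalpy and melting temperature were estimated with bootstrapped two-state fits and combined across four replicates by inverse-variance weighting, with fitted temperatures raised by 9.35 °C to match UV melts. The data were Cy3 fluorescence of library hairpins, with annealed Cy3 and quencher oligos, on a sequenced MiSeq flow cell in 50 mM Na-HEPES pH 8.0, 25 mM NaCl, imaged in 2.5 °C steps up to 60 °C and normalised to pre-quench Cy3 and control constructs.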

Series [2] can be described thus: folding enthalpy; higher = less favourable; fluorescence melt of hairpins on a sequencing array, two-state fit. The note with it: sodium 0.088 M. The method, boiled down:
as §1

In the case of GATTGAGGAAACTCAGTC ((.((((....)))).)), the Tm in series [1] was 36.6 °C. Moreover, the folding enthalpy in series [2] is -26.8 kcal/mol.
The like results for GATCTTAATCAAGATC ((((((....)))))) were, in that order, 38.6 °C and -26.5 kcal/mol.
As for GAGGAAGAAATTCCTC ((((((....)))))), in series [1], the Tm turned out to be 47.7 °C. Also, the folding enthalpy in series [2] was -25 kcal/mol.
The like results for GATCGATTAATCGATC ((((((....)))))) were, in that order, 55.9 °C and -43.9 kcal/mol.
Take GCGAACGAAAGTTCTCGC ((((((....)))..))): in series [1], the Tm amounted to 45.6 °C. Besides, the folding enthalpy in series [2] was -18.8 kcal/mol.
In the case of GCGGACCCCCGC ((((....)))), in series [1], the Tm stood at 53.3 °C. Moreover, the folding enthalpy in series [2] is -34.6 kcal/mol.
The like results for GCCATATCGAAAGATGGC (((..(((....)))))) were, in that order, 48.2 °C and -34.6 kcal/mol.
The like results for GATCGATCCATCGATC ((((((....)))))) were, in that order, 56.7 °C and -49.1 kcal/mol.
The like results for GGAATATCGAAAGATTCC (((..(((....)))))) were, in that order, 33.3 °C and -20 kcal/mol.
In the case of GGACACGAAAGTGCGTCC ((((((....)))..))), the Tm in series [1] turned out to be 40.5 °C. Besides, in series [2], the folding enthalpy is -18.2 kcal/mol.
The like results for GGAATTCCGAAAGGATCC (((..(((....)))))) were, in that order, 28 °C and -10.9 kcal/mol.
The like results for GGTATCGAAAGATAAACC ((((((....)))..))) were, in that order, 30.4 °C and -18.4 kcal/mol.
As to CGATACGGAAACGTCTCG (((.(((....))).))), the Tm in series [1] was determined as 42 °C. Also, in series [2], the folding enthalpy is -33.7 kcal/mol.
The like results for GATCTGATAACAGATC ((((((....)))))) were, in that order, 47 °C and -35.7 kcal/mol.
The like results for GTCCCCGAAAGGGTGAC ((((((....))).))) were, in that order, 53.3 °C and -22.6 kcal/mol.
The like results for GATCATCCATATGATC ((((((....)))))) were, in that order, 47 °C and -34.9 kcal/mol.
In the case of GGTTAGGGAAACTTGACC (((.(.(....).).))), the Tm in series [1] turned out to be 28 °C. Moreover, the folding enthalpy in series [2] was -18.9 kcal/mol.
The like results for GCCATCCGAAAGGAAGGC (((.(((....))).))) were, in that order, 57.9 °C and -31.3 kcal/mol.
The like results for GATCGTCATCACGATC ((((((....)))))) were, in that order, 52.2 °C and -43.8 kcal/mol.
The like results for GATCGGGGGGCCGATC ((((((....)))))) were, in that order, 57.3 °C and -53.6 kcal/mol.
With CTCTTGAAAAAGAG (((((....))))), the Tm in series [1] came to 36.2 °C. Moreover, in series [2], the folding enthalpy was -10.4 kcal/mol.
Turning to GCGTAAGACGC ((((...)))), in series [1], the Tm was 53 °C. Also, the folding enthalpy in series [2] is -21.3 kcal/mol.
For GCAGCGCGAAAGCTTTGC (((..((....))..))), the Tm in series [1] amounted to 37.4 °C. Further, in series [2], the folding enthalpy was -16.7 kcal/mol.
The like results for GATCTTTGCGAAGATC ((((((....)))))) were, in that order, 47.6 °C and -45.8 kcal/mol.
The like results for GAAGATCCGAAAGGATTC (((..(((....)))))) were, in that order, 31.3 °C and -12.6 kcal/mol.
The like results for GTGCCTCCGAAAGGACAC (((..(((....)))))) were, in that order, 52.4 °C and -8.63 kcal/mol.
GATCACGATGTGATC ((((((...)))))): in series [1], the Tm came out at 58.5 °C. In addition, the folding enthalpy in series [2] is -30.8 kcal/mol.
The like results for GCCGTCGGAAACGATGGC (((.(((....))).))) were, in that order, 65.5 °C and -41.1 kcal/mol.
With CGATACGGAAACGTTTCG (((.(((....))).))), in series [1], the Tm stood at 45.9 °C. The folding enthalpy in series [2] is -34.6 kcal/mol.
The like results for GATACAGGAAACTGTATC (((((((....))))))) were, in that order, 54 °C and -42.9 kcal/mol.
The like results for GCTTACGGAAACGTGAGC (((.(((....))).))) were, in that order, 52.6 °C and -43.4 kcal/mol.
Turning to GCCCCCGAAAGGGTGGC ((((((....))).))), the Tm in series [1] is 65.9 °C. Besides, the folding enthalpy in series [2] was -21 kcal/mol.
The like results for GCCCACCCGAAAGGGGGC (((..(((....)))))) were, in that order, 58.4 °C and -17.6 kcal/mol.
The like results for GTTTGAGCGAAAGCTAAC (((..(((....)))))) were, in that order, 31.1 °C and -10.5 kcal/mol.
The like results for GCCCACGAAAGTGAGGGC ((((((....)))..))) were, in that order, 59.9 °C and -28.2 kcal/mol.
In the case of GATAAACGAAAGTTAATC (((.(((....))).))), the Tm in series [1] was found to be 34.4 °C. Further, in series [2], the folding enthalpy was -16 kcal/mol.
The like results for GCGTATCAACGC ((((....)))) were, in that order, 53.9 °C and -25.6 kcal/mol.

(Values after the array DNA melting data of Ke et al. (doi:10.1101/2024.01.08.574731).)
